Assay results collected from several papers.
Compare with care: the assays were run in different laboratories.
BRD9: Bromodomain-containing protein 9 (BRD9, Homo sapiens, UniProt Q9H8M2)

Compound	target	assay	conditions	measurement	value
Cc1cc(O)c(-c2ccc([C@@H](C)CN(C)C)cc2)c2c1[nH]c(=O)c1sccc12	G protein-coupled receptor kinase 5 (GRK5, Homo sapiens, UniProt P34947)	enzyme activity, inhibitor	0.1 µM	inhibition	-6.65%
CCCCC(=O)Nc1ccc(-c2ccc3ncn(CCC)c(=O)c3c2)cn1	Bone morphogenetic protein receptor type-1A (BMPR1A, Homo sapiens, UniProt P36894)	binding, competition with immobilised ligand	0.5 µM	remaining binding	84%
C1=C/COCc2cc(ccc2OCCN2CCCC2)Nc2nccc(n2)-c2cccc(c2)COC/1	Activin receptor type-2A (ACVR2A, Homo sapiens, UniProt P27037)	binding	0.1 µM	remaining binding	83%
COc1cc(-c2cc(C(C)=O)n3ccccc23)c(OC)cc1C(=O)N(C)C	BRD9	thermal stability, DSF	200 µM	ΔTm	13.5 °C
CCN1/C(=C/C(C)=O)Sc2ccc(F)cc21	D(1B) dopamine receptor (DRD5, Homo sapiens, UniProt P21918)	ligand displacement, radioligand	10 µM	inhibition	2.77%
COc1ccc2oc(-c3ccc4nc(N)oc4c3)c/c(=N\c3ccccc3NC(=O)CCN)c2c1	Serine/threonine-protein kinase 35 (STK35, Homo sapiens, UniProt Q8TDR2)	binding	1 µM	remaining binding	104%
COc1cc(-c2cc(C(C)=O)n3ccccc23)cc(OC)c1CN(C)C	BRD9	thermal stability, DSF	200 µM	ΔTm	16.5 °C
Cc1ncc(-c2cc3cc(-c4c(C)ccc(O)c4C)cnc3[nH]2)cn1	Membrane-associated tyrosine- and threonine-specific cdc2-inhibitory kinase (PKMYT1, Homo sapiens, UniProt Q99640)	cell-free assay, TR-FRET	10 µM	inhibition	101%
NC/C(=C\F)COc1cccc(Cn2c(=S)[nH]c(=O)c3[nH]cnc32)c1	Histamine H3 receptor (HRH3, Homo sapiens, UniProt Q9Y5N1)	ligand displacement, radioligand	10 µM	inhibition	< 50%
COc1cc(-c2cc(C(C)=O)n3ccccc23)c(OC)cc1CN(C)C	BRD9	thermal stability, DSF	200 µM	ΔTm	12.5 °C
